Experimental findings from ChEMBL document CHEMBL1123186, “Enzymatic phosphorylation of the antiherpetic agent 9-[(2,3-dihydroxy-1-propoxy)methyl]guanine” (1986) are described below.

Holding throughout (assay type): functional
The test system of assay [1] is MRC5. Nature of the assay: Compound was tested for 50% inhibition of HSV-1 induced cytopathic effect in MRC-5 cells. The settings on record: Homo sapiens, read-out: ED50 (the source's name).
The test system of assay [2] is Human alphaherpesvirus 1. Nature of the assay: Phosphorylation by HSV-1 thymidine kinase. In short, it runs like this:
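Affinity-purified HSV1 TK (1 unit) from infected HeLa cells, 37 °C for 1 h, with 40 µg nucleoside in 50% Me2SO. Buffer: 50 mM Tris pH 7.5, 5 mM MgCl2, 5 mM ATP, 2 mM DTT, 2.5 mM NaF, 15 mM phosphocreatine, creatine kinase and BSA. Nucleoside and phosphates separated by anion-exchange HPLC (KH2PO4 gradient, pH 3.0) and quantified from peak areas.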

Assay [3] addresses T1, DNA polymerase alpha catalytic subunit (Homo sapiens) (UniProt P09884).
T1 sequence (whole entry): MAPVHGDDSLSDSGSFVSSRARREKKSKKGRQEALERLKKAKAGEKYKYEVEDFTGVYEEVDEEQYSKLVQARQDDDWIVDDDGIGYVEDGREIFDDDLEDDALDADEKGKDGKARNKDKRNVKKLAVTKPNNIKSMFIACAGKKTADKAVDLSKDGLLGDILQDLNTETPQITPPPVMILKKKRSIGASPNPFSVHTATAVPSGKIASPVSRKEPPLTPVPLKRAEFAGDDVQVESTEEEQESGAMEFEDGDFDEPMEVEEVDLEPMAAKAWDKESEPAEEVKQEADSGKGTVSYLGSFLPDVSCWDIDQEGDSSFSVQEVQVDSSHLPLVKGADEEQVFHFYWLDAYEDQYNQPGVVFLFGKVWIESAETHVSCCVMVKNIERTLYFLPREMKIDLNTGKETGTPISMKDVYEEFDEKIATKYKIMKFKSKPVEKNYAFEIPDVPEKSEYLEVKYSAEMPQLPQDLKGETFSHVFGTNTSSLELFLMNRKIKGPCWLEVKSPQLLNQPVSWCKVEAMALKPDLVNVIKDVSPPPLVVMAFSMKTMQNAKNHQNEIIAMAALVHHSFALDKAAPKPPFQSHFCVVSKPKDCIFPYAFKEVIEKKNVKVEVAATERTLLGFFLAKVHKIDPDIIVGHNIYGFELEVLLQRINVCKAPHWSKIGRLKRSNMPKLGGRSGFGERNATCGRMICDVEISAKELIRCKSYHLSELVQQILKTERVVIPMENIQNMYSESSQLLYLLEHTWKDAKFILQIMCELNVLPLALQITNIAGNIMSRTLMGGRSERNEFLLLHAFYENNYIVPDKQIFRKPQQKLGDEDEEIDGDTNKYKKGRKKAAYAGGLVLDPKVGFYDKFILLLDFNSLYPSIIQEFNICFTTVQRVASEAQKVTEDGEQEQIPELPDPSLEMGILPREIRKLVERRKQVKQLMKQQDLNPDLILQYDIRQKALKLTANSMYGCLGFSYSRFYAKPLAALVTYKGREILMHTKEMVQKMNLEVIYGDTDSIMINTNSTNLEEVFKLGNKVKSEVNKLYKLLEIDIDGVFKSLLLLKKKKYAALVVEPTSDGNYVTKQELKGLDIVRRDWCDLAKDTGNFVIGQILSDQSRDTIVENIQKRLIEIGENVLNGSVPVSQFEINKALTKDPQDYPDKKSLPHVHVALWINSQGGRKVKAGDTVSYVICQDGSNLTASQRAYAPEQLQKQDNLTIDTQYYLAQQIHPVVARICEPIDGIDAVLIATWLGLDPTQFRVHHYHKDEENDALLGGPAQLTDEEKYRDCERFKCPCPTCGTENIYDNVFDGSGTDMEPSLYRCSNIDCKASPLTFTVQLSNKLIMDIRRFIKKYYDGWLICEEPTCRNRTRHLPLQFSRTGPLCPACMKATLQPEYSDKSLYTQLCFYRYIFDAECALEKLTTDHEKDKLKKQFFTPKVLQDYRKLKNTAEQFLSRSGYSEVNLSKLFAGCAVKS
In words: Compound was tested for the inhibition of HeLa DNA polymerase. The settings on record: concentration not given here. In short, it runs like this:
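Cellular polymerase taken from crude HSV1-infected HeLa extract, assayed without (NH4)2SO4. Inhibitor came as 20 µL of a 3-h, 37 °C enzymatic phosphorylation mixture, in 50 mM Tris pH 8 with 5 mM MgCl2, activated salmon sperm DNA and 0.05 mM each dNTP ([3H]dTTP). Incubation 1 h at 37 °C, then TCA-insoluble radioactivity counted.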

Assay [4] deals with Human alphaherpesvirus 1. In words: Compound was tested for the inhibition of HSV-1 polymerase. On the set-up: concentration or dose not given beside the values. In short, it runs like this:
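Analog first phosphorylated 3 h at 37 °C with HSV1 TK, GMP kinase, creatine kinase/phosphocreatine, 5 mM ATP and HSV1-infected HeLa crude extract; 20 µL aliquots added to 100 µL polymerase mix with 50 mM Tris pH 8, 5 mM MgCl2, activated salmon sperm DNA, 0.05 mM each dNTP ([3H]dTTP), 0.1 M (NH4)2SO4, and infected-HeLa extract or purified HSV1 polymerase; 1 h 37 °C; TCA-precipitable counts.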

Assay [5] concerns MRC5. In words: Compound was tested for 50% inhibition of HSV-1 induced cytopathic effect in MRC-5 cells; Not active. The settings on record: Homo sapiens, read-out: ED50 (the source's name). For orientation: Cytopathic effects are the visible damage that an infection or toxin causes in cultured cells.
Assay [6] has as its system MRC5. Nature of the assay: Compound was tested for 50% inhibition of HSV-1 induced cytopathic effect in MRC-5 cells; 3-6. The settings on record: Homo sapiens, read-out: ED50 (the source's name).

Converted amounts (≈) assume the structure as drawn.

`Nc1nc(O)c2ncn(COCCCO)c2n1`: the EC50 in the assay on MRC5 [1] was determined as 50 µg/mL (≈ 209 µM). The compound also gave a Phosphorylation in the assay on Human alphaherpesvirus 1 [2] of 88%.

The inhibition is how much of the control response was suppressed. `Nc1nc(O)c2ncn(COCC(O)CO)c2n1` (single isomer, unassigned; form 1) [listing 1 of 2 here] displayed an inhibition in assay [3] of 10%.

As a reminder, the Inhibition is the percentage by which the read-out fell short of the control. Take `Nc1nc(O)c2ncn(COCC(O)CO)c2n1` (single isomer, unassigned; form 2): the Inhibition in the assay on Human alphaherpesvirus 1 [4] amounted to 14%.

Regarding `Nc1nc2c(ncn2COC(CO)CO)c(=O)[nH]1` [GANCICLOVIR], the inhibition in assay [3] was determined as 17%. The compound also returned an Inhibition in the assay on Human alphaherpesvirus 1 [4] of 60%.

On to `Nc1nc(O)c2ncn(COCC(F)CO)c2n1` (centres undefined), for which the EC50 with MRC5 [1] stood at 25 µg/mL (≈ 97.2 µM). This compound displayed a Phosphorylation with Human alphaherpesvirus 1 [2] of 42%.

For `Nc1nc(O)c2ncn(COCC(O)CO)c2n1` (single isomer, unassigned; form 1) [listing 2 of 2 here], the Inhibition with Human alphaherpesvirus 1 [4] was 54%.

With `Nc1nc(O)c2ncn(COCC(O)CF)c2n1` (centres undefined), the EC50 in the assay with MRC5 [5] was > 100 µg/mL. This compound came in with a Phosphorylation with Human alphaherpesvirus 1 [2] of 4%.

The compound `Nc1nc(O)c2ncn(COCC(O)CO)c2n1` (centres undefined) [listing 1 of 2 here] registered an inhibition in assay [3] of 6%.

In the case of `CC(O)COCn1cnc2c(O)nc(N)nc21` (centres undefined), the EC50 in the assay with MRC5 [1] came to 100 µg/mL (≈ 418 µM). The compound further yielded a Phosphorylation in the assay on Human alphaherpesvirus 1 [2] of 5%.

For the compound `Nc1nc(O)c2ncn(COCC(O)CO)c2n1` (centres undefined) [listing 2 of 2 here], the EC50 in the assay on MRC5 [6] worked out at 3 µg/mL (≈ 11.8 µM). The same compound had an Inhibition in the assay on Human alphaherpesvirus 1 [4] of 36%. This compound registered a Phosphorylation in the assay on Human alphaherpesvirus 1 [2] of 59%.

`Nc1nc2c(ncn2COCCO)c(=O)[nH]1` [ACYCLOVIR] registered an inhibition in assay [3] of 37%. In the assay with Human alphaherpesvirus 1 [4], this compound came in with an Inhibition of 86%.
